ChEMBL document CHEMBL1130378, “Cephalosporin 3'-phloroglucide esters and 7-(phloroglucidamido) cephalosporins as novel antibacterial agents” (1997)
Values after ≈ are worked out from the molar mass of the structure shown.

Assays:
Assay type in all cases: functional
[1] = tested on: Pseudomonas aeruginosa; experiment: Minimum inhibitory concentration for prevention of visible growth of Pseudomonas aeruginosa (1101-75 strain)
Outline: (§1)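 Agar dilution: organisms deposited onto antibiotic-containing agar plates with a Steers-type replicator. MIC taken as the lowest concentration preventing visible growth, given as the mean of duplicate determinations.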

[2] = tested on: Staphylococcus aureus; experiment: Minimum inhibitory concentration for prevention of visible growth of Staphylococcus aureus (FDA 209P strain); outline: as §1
[3] = tested on: Candida albicans; experiment: Minimum inhibitory concentration for prevention of visible growth of Candida albicans; outline: as §1
[4] = tested on: Pseudomonas aeruginosa; experiment: Minimum inhibitory concentration for prevention of visible growth of Pseudomonas aeruginosa (18S-H strain); outline: as §1
[5] = target: Beta-lactamase (Pseudomonas aeruginosa (strain ATCC 15692 / PAO1 / 1C / PRS 101 / LMG12228)) (UniProt P24735); experiment: Minimum protective concentration against beta-lactamase Pseudomonas aeruginosa (18S-H strain)
Beta-lactamase (Pseudomonas aeruginosa (strain ATCC 15692 / PAO1 / 1C / PRS 101 / LMG12228)), sequence (P24735 27-397 limits assumed): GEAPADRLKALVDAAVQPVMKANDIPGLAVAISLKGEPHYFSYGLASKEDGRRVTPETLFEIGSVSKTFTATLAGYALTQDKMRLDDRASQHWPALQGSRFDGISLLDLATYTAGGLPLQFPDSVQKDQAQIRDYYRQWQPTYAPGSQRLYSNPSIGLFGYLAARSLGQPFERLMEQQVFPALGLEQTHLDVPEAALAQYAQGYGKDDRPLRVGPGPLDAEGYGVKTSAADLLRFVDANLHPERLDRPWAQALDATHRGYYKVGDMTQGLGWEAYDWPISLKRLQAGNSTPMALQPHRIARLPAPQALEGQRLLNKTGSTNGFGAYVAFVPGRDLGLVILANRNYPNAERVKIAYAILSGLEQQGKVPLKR
Outline: (§2)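 MPC is the lowest β-lactam concentration that protects the indicator from hydrolysis within 40 min under standard conditions. Compound stability was checked without enzyme in phosphate buffer pH 6.5 at 37 °C.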

[6] = target: Beta-lactamase (Staphylococcus aureus) (UniProt P00807); experiment: Minimum protective concentration against beta-lactamase in Staphylococcus aureus (95 strain); outline: as §2
Beta-lactamase (Staphylococcus aureus), sequence (P00807 whole entry): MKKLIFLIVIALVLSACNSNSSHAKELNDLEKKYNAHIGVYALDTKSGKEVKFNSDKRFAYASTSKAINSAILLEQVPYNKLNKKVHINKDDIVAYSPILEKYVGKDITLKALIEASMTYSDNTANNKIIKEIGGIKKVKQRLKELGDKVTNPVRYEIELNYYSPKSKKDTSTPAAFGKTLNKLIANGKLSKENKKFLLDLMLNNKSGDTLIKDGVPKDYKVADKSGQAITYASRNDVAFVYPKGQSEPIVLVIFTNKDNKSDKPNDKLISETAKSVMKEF

[7] = tested on: Staphylococcus aureus; experiment: Minimum inhibitory concentration for prevention of visible growth of Staphylococcus aureus (95 strain); outline: as §1

| SMILES | MIC [1] [µg/mL] | MIC [2] [µg/mL] | MIC [3] [µg/mL] | MIC [4] [µg/mL] | MPC [5] [µg/mL] | MPC [6] [µg/mL] | MIC [7] [µg/mL] |
| --- | --- | --- | --- | --- | --- | --- | --- |
| O=C(COc1ccccc1)N[C@@H]1C(=O)N2C(C(=O)O)=C(COC(=O)c3cccc(Cc4cc(Cl)cc(Cc5ccccc5O)c4O)c3O)CS[C@H]12 | 0.98 (≈ 1.34 µM) | 0.41 (≈ 0.561 µM) | 5.86 (≈ 8.01 µM) | 1.24 (≈ 1.7 µM) | 6.74 | 7.08 | 1.2 (≈ 1.64 µM) |
| Oc1ccccc1Cc1cccc(Cc2ccccc2O)c1O | > 145 | > 145 | > 145 | > 145 |  |  | > 145 |
| O=C(COc1ccccc1)N[C@@H]1C(=O)N2C(C(=O)O)=C(COC(=O)c3cccc(C(=O)c4cc(Cl)cc(C(=O)c5ccccc5O)c4O)c3O)CS[C@H]12 | 1.37 (≈ 1.8 µM) | 0.9 (≈ 1.19 µM) | 6.47 (≈ 8.52 µM) | 3.13 (≈ 4.12 µM) | 5.98 | 4.81 | 2.1 (≈ 2.77 µM) |
| O=C(O)c1cccc(Cc2cc(Cl)cc(Cc3cccc(C(=O)O)c3O)c2O)c1O | 0.86 (≈ 2.01 µM) | 3.25 (≈ 7.58 µM) | 16.5 (≈ 38.5 µM) | 1.32 (≈ 3.08 µM) |  |  | 4.15 (≈ 9.68 µM) |
| COC(=O)c1cccc(C(=O)c2cc(Cl)cc(C(=O)c3ccccc3O)c2O)c1O | 5.78 (≈ 13.5 µM) | 14.7 (≈ 34.4 µM) | 125 (≈ 294 µM) | 4.3 (≈ 10.1 µM) |  |  | 15.3 (≈ 35.9 µM) |
| COC(=O)c1cccc(Cc2cc(Cl)cc(Cc3ccccc3O)c2O)c1O | 1.25 (≈ 3.13 µM) | 2.98 (≈ 7.47 µM) | 117 (≈ 294 µM) | 1.56 (≈ 3.91 µM) |  |  | 4.65 (≈ 11.7 µM) |
| O=C(O)c1cccc(C(=O)c2cc(Cl)cc(C(=O)c3cccc(C(=O)O)c3O)c2O)c1O | 2.54 (≈ 5.56 µM) | 18.2 (≈ 40 µM) | 19.1 (≈ 41.9 µM) | 3.06 (≈ 6.7 µM) |  |  | 22.2 (≈ 48.6 µM) |
| Oc1ccccc1Cc1cc(Cl)cc(Cc2ccccc2O)c1O | 0.07 (≈ 0.205 µM) | 1.2 (≈ 3.52 µM) | 2.06 (≈ 6.04 µM) | 0.18 (≈ 0.528 µM) |  |  | 0.58 (≈ 1.7 µM) |
| CC(=O)Oc1ccc(Br)cc1Cc1cc(Cl)cc(Cc2cc(Br)ccc2OC(C)=O)c1OC(C)=O | > 145 | > 145 | > 145 | > 145 |  |  | > 145 |
| Oc1ccc(Br)cc1Cc1cc(Cl)cc(Cc2cc(Br)ccc2O)c1O | 39.4 (≈ 79 µM) | 45 (≈ 90.3 µM) | 115 (≈ 231 µM) | 36.7 (≈ 73.6 µM) |  |  | 49 (≈ 98.2 µM) |
| CC(=O)OCC1=C(C(=O)O)N2C(=O)[C@@H](NC(=O)COc3ccccc3)[C@H]2SC1 | > 145 | 0.7 (≈ 1.72 µM) | > 145 | > 145 | 0.97 | 1.35 | > 145 |
| CNC(=O)c1cccc(Cc2cc(Cl)cc(Cc3ccccc3O)c2O)c1O | 3.28 (≈ 8.24 µM) | 7.35 (≈ 18.5 µM) | 114 (≈ 287 µM) | 4.7 (≈ 11.8 µM) |  |  | 6.63 (≈ 16.7 µM) |
| O=C(O)c1cccc(C(=O)c2cc(Cl)cc(C(=O)c3ccccc3O)c2O)c1O | 0.17 (≈ 0.412 µM) | 3.67 (≈ 8.89 µM) | 3.7 (≈ 8.96 µM) | 0.26 (≈ 0.63 µM) |  |  | 0.98 (≈ 2.37 µM) |
| CO/N=C(\C(=O)N[C@@H]1C(=O)N2C(C(=O)O)=C(COC(C)=O)CS[C@H]12)c1csc(N)n1 [CEFOTAXIME] | 69.9 (≈ 153 µM) | 1.7 (≈ 3.73 µM) | > 145 | 135 (≈ 296 µM) | 1.03 | 2.72 | 40.6 (≈ 89.1 µM) |
| CC(=O)OCC1=C(C(=O)O)N2C(=O)[C@@H](NC(=O)c3cccc(Cc4cc(Cl)cc(Cc5ccccc5O)c4O)c3O)[C@H]2SC1 | 0.28 (≈ 0.438 µM) | 0.35 (≈ 0.548 µM) | 28.3 (≈ 44.3 µM) | 0.45 (≈ 0.704 µM) | 99.8 | 95.2 | 0.28 (≈ 0.438 µM) |
| O=C(O)[C@H]1/C(=C/CO)O[C@@H]2CC(=O)N21 |  |  |  |  | 3 | 0.38 |  |
| CC(=O)Oc1ccccc1Cc1cc(Cl)cc(Cc2ccccc2OC(C)=O)c1OC(C)=O | > 145 | > 145 | > 145 | > 145 |  |  | > 145 |
| CC(=O)OCC1=C(C(=O)O)N2C(=O)[C@@H](NC(=O)c3cccc(C(=O)c4cc(Cl)cc(C(=O)c5ccccc5O)c4O)c3O)[C@H]2SC1 | 0.79 (≈ 1.18 µM) | 0.78 (≈ 1.17 µM) | 14.2 (≈ 21.3 µM) | 0.38 (≈ 0.57 µM) | 93.5 | 88.7 | 0.45 (≈ 0.675 µM) |
| CNC(=O)c1cccc(C(=O)c2cc(Cl)cc(C(=O)c3ccccc3O)c2O)c1O | 6.03 (≈ 14.2 µM) | 18.1 (≈ 42.6 µM) | 120 (≈ 281 µM) | 8.32 (≈ 19.5 µM) |  |  | 17.8 (≈ 41.7 µM) |
| O=C(O)c1cccc(Cc2cc(Cl)cc(Cc3ccccc3O)c2O)c1O | 0.02 (≈ 0.052 µM) | 0.86 (≈ 2.23 µM) | 1.43 (≈ 3.72 µM) | 0.1 (≈ 0.26 µM) |  |  | 0.43 (≈ 1.12 µM) |
